Reference: paper PMC5159300 (Cell chemical biology, 2016)
Values after ≈ are worked out from the molar mass of the structure shown. Like-named read-outs stand apart in the source and are kept apart here.

Legend:
cytochrome bc1 [1] = target: cytochrome bc1 (Saccharomyces cerevisiae, UniProt P00163); test: Cytochrome bc1 enzymatic activity in purified yeast mitochondria; format: biochemical; settings: read-out: IC50 cytochrome bc1 inhibition; S. cerevisiae mitochondria, wild type
cytochrome bc1 [2] = target: cytochrome bc1 (Candida albicans, UniProt P0C8L0); test: Cytochrome bc1 enzymatic activity in purified C. albicans mitochondria; format: biochemical; settings: for Extent of inhibition of C. albicans cytochrome bc1 activity: maximal effect
S. cerevisiae (BY4741) = format: cell-based
C. albicans (SC5314) = test: C. albicans growth in media with glucose or glycerol as carbon source; format: cell-based, Candida albicans
How it was run: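 Growth compared in synthetic medium of yeast nitrogen base with complete amino acid supplement, containing either 2% glucose or 2% glycerol as carbon source. Data pooled from two independent experiments.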

Plasma stability = format: in vitro ADME, human
[3] = Mouse liver microsome stability; format: in vitro ADME; settings: 15 minute incubation at 37 C
Solubility limit = format: physicochemical
human cytochrome bc1 [4] = target: T1, human cytochrome bc1 (Homo sapiens, UniProt P00156); settings: human IC50 versus C. albicans homolog IC50
C. albicans CaCi-2 = format: cell-based, Candida albicans; settings: in the presence of fluconazole; SAR statement
[5] = test system: C. albicans wild-type (SC5314); test: Emergence of fluconazole-resistant colonies on agar plates; format: cell-based, Candida albicans
C. albicans SC5314 [6] = test: Clonogenic survival in liquid culture; format: cell-based, Candida albicans; settings: for Effect on growth and viability as single agent: 32 mg/L fluconazole alone or 10 μM Inz-5 alone
C. albicans SC5314 [7] = test: Diffusion halo assay on agar plates with various carbon sources; format: cell-based, Candida albicans; settings: 10 μg disc
How it was run: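 SC5314 cells were spread on agar plates with different carbon sources. These included 80% fetal bovine serum as nutrient source (~0.1-0.2% glucose), high (2%) glucose, galactose and non-fermentable sources. A filter disc carried 10 μg test compound in DMSO or DMSO alone. The zone of growth inhibition was scored.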

C. albicans = test: Co-culture of C. albicans with mouse bone-marrow-derived macrophages; format: cell-based, Candida albicans; settings: 5 μM
Scedosporium prolificans = test: Single-agent growth inhibition of Scedosporium prolificans; format: cell-based; settings: enhanced under respiratory growth conditions
Aspgerillus terreus = test: Single-agent growth inhibition of Aspgerillus terreus; format: cell-based; settings: enhanced under respiratory growth conditions
Rhizopus oryzae = test: Single-agent growth inhibition of Rhizopus oryzae; format: cell-based; settings: enhanced under respiratory growth conditions
HepG2 cells = test: Mammalian cell respiration toxicity; format: cell-based; settings: Homo sapiens, HepG2, read-out: IC50 toxicity to respiring HepG2 cells
How it was run: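 HepG2 cells were passaged in high-glucose DMEM, washed and resuspended in glucose-free DMEM with 10 mM galactose to force respiration, then seeded at 10,000 cells/well. After 72 hr with test compound, cellular ATP was measured by luminescent assay (reagent at 1:5 dilution) as a proxy for growth. IC50 was averaged from at least 2 independent experiments.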

malarial cytochrome B = settings: ref Hughes et al., 1998; cited from earlier work
human cytochrome bc1 [8] = target: T1, human cytochrome bc1; test: biochemical
[9] = test system: C. albicans CaCi-2 and rip1Δ/Δ; test: Mouse systemic infection; format: in vivo, Balb/C mice; settings: low inoculum of CaCi-2 or rip1Δ/Δ; fluconazole 24 mg/kg IP for 3 days
[10] = media containing glycerol as the sole carbon source

Chain of cytochrome bc1 (Candida albicans, UniProt P0C8L0) (P0C8L0 whole entry): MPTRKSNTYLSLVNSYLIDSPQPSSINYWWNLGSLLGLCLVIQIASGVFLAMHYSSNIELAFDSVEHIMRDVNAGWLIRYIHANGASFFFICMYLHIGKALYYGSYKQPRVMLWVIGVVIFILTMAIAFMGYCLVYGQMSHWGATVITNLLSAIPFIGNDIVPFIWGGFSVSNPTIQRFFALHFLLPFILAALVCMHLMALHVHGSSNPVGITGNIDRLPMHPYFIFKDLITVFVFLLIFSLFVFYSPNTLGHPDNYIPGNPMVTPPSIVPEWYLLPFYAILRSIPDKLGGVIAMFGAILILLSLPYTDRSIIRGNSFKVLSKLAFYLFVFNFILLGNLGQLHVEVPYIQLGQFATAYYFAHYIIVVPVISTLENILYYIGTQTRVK

## COC(=O)Cn1nc(-c2ccccc2)c2ccccc21 [Inz-1]
Cytochrome bc1 [1]
  IC50: 2500 nM
Cytochrome bc1 [2]
  Extent of inhibition of C. albicans cytochrome bc1 activity: significant residual activity
S. cerevisiae (BY4741); cytochrome B L275S mutant
  Resistance conferred by L275S mutation: confer resistance
S. cerevisiae (BY4741); cytochrome B P270L mutant
  Resistance conferred by P270L mutation: confer resistance
S. cerevisiae (BY4741); glucose media
  Growth inhibition: only mildly slowing growth
S. cerevisiae (BY4741); [10]
  Growth inhibition: potently inhibited growth
S. cerevisiae (BY4741); yeast cytochrome B G143A mutant, respiratory growth
  Resistance conferred by G143A mutation: strong resistance
C. albicans (SC5314); glucose media
  Growth inhibition: only mildly slowing growth
C. albicans (SC5314); [10]
  Growth inhibition: potently inhibited growth
Plasma stability; incubation of 1 hour at 37 C in human plasma
  Plasma stability: fully degraded
[3]
  Compound remaining in mouse liver microsomes: < 1%
Solubility limit
  Solubility limit: 32 µM (≈ 8.52 µg/mL)
Human cytochrome bc1 [4]
  Fold higher IC50 for human than for C. albicans cytochrome bc1: 5.6 fold

## COC(=O)Cn1nc(-c2cc(C(F)(F)F)ccc2F)c2ccccc21 [Inz-2]
Cytochrome bc1 [2]; compared with Inz-1
  Potency against the fungal enzyme: significant enhancement of potency

## COC(=O)Cn1nc(-c2ccccc2)c2cccc(C)c21 [Inz-3]
C. albicans CaCi-2
  Activity against Candida proliferation: beneficial to both the activity and the selectivity

## Cc1cccc2c(-c3cc(C(F)(F)F)ccc3F)nn(Cc3nnn(C)n3)c12 [Inz-5]
C. albicans CaCi-2
  Activity against Candida proliferation: sub-micromolar activity
Cytochrome bc1 [2]
  Extent of inhibition of C. albicans cytochrome bc1 activity: complete inhibition
Plasma stability; 3 hours of incubation in human serum
  Plasma stability: fully recovered
[3]
  Compound remaining in mouse liver microsomes: 19.5%
[5]; 10 μM Inz-5 alone
  Effect on colonies: reduced colony size, but no reduction in the total number of colonies
[5]; 10 μM Inz-5 in combination with 64 mg/L fluconazole
  Effect on emergence of resistant colonies: completely abrogated the emergence of resistant colonies
C. albicans SC5314 [6]; 10 μM Inz-5 in combination with 32 mg/L fluconazole
  Reduction of the number of viable colonies: 97%
C. albicans SC5314 [6]
  Effect on growth and viability as single agent: partially slowed growth
C. albicans SC5314 [7]; 80% fetal bovine serum as the nutrient source
  Growth inhibition in halo assay: slight growth inhibition
C. albicans SC5314 [7]; amino acids, lactate, or acetate as the carbon source
  Growth inhibition in halo assay: potent and profound growth inhibition
C. albicans SC5314 [7]; galactose
  Growth inhibition in halo assay: moderate growth inhibition
C. albicans SC5314 [7]; high glucose
  Growth inhibition in halo assay: very little growth inhibition
C. albicans; 14-hour co-culture
  Fungal growth in the presence of macrophages: sharply curtailed fungal growth
C. albicans; 2 hours
  Escape of C. albicans from macrophages: remained trapped in the phagosome
Scedosporium prolificans
  Growth inhibition as a single agent: promising growth inhibition
Aspgerillus terreus
  Growth inhibition as a single agent: promising growth inhibition
Rhizopus oryzae
  Growth inhibition as a single agent: promising growth inhibition

## Cn1nnc(Cn2nc(-c3ccccc3)c3ccccc32)n1 [Inz-34]
C. albicans CaCi-2
  Activity against Candida proliferation: retained activity

## c1ccc(-c2nn(Cc3cnccn3)c3ccccc23)cc1 [Inz-37]
C. albicans CaCi-2
  Activity against Candida proliferation: retained activity

## O=C1C(O)=C([C@H]2CC[C@H](c3ccc(Cl)cc3)CC2)C(=O)c2ccccc21 [atovaquone]
HepG2 cells
  IC50: 12700 nM
Malarial cytochrome B
  Potency against the malarial cytochrome B: low nanomolar potency
Human cytochrome bc1 [8]
  IC50: 1800 nM

## OC(Cn1cncn1)(Cn1cncn1)c1ccc(F)cc1F [fluconazole, reference compound]
[5]; 64 mg/L fluconazole alone
  Rate of emergence of resistant colonies: ~ 0.5%
C. albicans SC5314 [6]
  Effect on growth and viability as single agent: slowed growth of the wild-type strain but did not cause a decrease in viability
[9]
  Brain fungal burden: eliminated brain colonization
